Drawing on ChEMBL document CHEMBL4396949, “Anti-cancer potential of novel glycosylated 1,4-substituted triazolylchalcone derivatives” (Bioorg Med Chem Lett, 2019), this text covers CC50 and selectivity ratio for 22 compounds.

The subject of one series is MDA-MB-468. The series is described as follows: Antiproliferative activity against human MDA-MB-468 cells incubated for 24 hrs by MTT assay. It is filed as functional. The conditions noted are these: MDA-MB-468, 24 h, read-out: LD50 (the source's name). Put shortly: (§1)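 Cells exposed to compounds at […]; viability read by MTT assay. LD50 derived from concentration-response. MDA-MB-468: triple-negative (ER-, PR-, HER2-) breast cancer. MCF-7: ER+, PR+, HER2- breast cancer. WI-38: non-cancerous lung fibroblasts. Selectivity index taken as WI-38 LD50 divided by cancer-cell LD50.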
A general note: Tetrazolium assays rely on reduction of a dye to a coloured formazan, in cell work by metabolically active cells.

The next series deals with MCF7. Kind of series: Antiproliferative activity against human MCF7 cells incubated for 24 hrs by MTT assay. It is filed as functional. The conditions noted are these: MCF7, 24 h, read-out: LD50 (the source's name). In a few lines:
as §1

The nature of series [1]: Antiproliferative activity against human WI38 cells incubated for 24 hrs by MTT assay. To be noted: read-out: LD50. It is filed as cell-based, WI-38. In a few lines:
as §1

Series [2] is described as follows: Selectivity index, ratio of LD50 for human WI38 cells to LD50 for human MDA-MB-468 cells. It is filed as toxicity. To be noted: WI38 cells and MDA-MB-468 cells, read-out: Selectivity Index. Put shortly:
(§2)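 MTT cytotoxicity after exposure to […] in MDA-MB-468, MCF-7 and WI-38 fibroblasts; LD50 determined per line; selectivity index calculated as WI-38 LD50 divided by cancer-cell LD50.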

The nature of series [3]: Selectivity index, ratio of LD50 for human WI38 cells to LD50 for human MCF7 cells. It is filed as toxicity. The conditions noted are these: WI38 cells and MCF7 cells, read-out: Selectivity Index. In a few lines: as §2

For `COc1ccc(C(=O)/C=C/c2ccc(OCc3cn([C@@H]4O[C@H](CO)[C@@H](O)[C@H](O)[C@H]4O)nn3)c(OC)c2)cc1OC`, the CC50 with MDA-MB-468 is 67 µM; with MCF7, 66 µM. For the same compound, the CC50 at 24 h in series [1] amounted to 96 µM. Besides, the selectivity ratio in series [2] amounted to 1.43; in series [3], 1.45.

Consider `O=C(/C=C/c1ccccc1Cl)c1ccc(OCc2cn([C@@H]3O[C@H](CO)[C@@H](O)[C@H](O)[C@H]3O)nn2)cc1`, for which the CC50 with MDA-MB-468 stood at 64 µM; with MCF7, 72 µM. In series [1], the CC50 at 24 h amounted to 68 µM. In addition, the selectivity ratio in series [2] stood at 1.06; in series [3] it was 0.94.

`COc1cc([C@@H]2c3cc4c(cc3[C@@H](O[C@@H]3O[C@@H]5CO[C@@H](C)O[C@H]5[C@H](O)[C@H]3O)[C@H]3COC(=O)[C@H]23)OCO4)cc(OC)c1O` [ETOPOSIDE]: the values for the CC50 in the series on MDA-MB-468 and in the series with MCF7 were 34 µM and 38 µM, respectively. For the same compound, in series [1], the CC50 at 24 h amounted to 36 µM. Moreover, the selectivity ratio in series [2] was 1.06; in series [3] it was 0.95.

On to `COc1cc(/C=C/C(=O)c2ccccc2)ccc1OCc1cn([C@@H]2O[C@H](CO)[C@@H](O)[C@H](O)[C@H]2O)nn1`, for which the CC50 worked out at 89 µM in the series on MDA-MB-468 and 123 µM in the series on MCF7. Also, the CC50 at 24 h in series [1] was 98 µM. In addition, the selectivity ratio in series [2] amounted to 1.1; in series [3], 0.8.

Turning to `O=C(/C=C/c1cc(Cl)cc(Cl)c1)c1ccc(OCc2cn([C@@H]3O[C@H](CO)[C@@H](O)[C@H](O)[C@H]3O)nn2)cc1`, the CC50 came out at 62 µM in the series on MDA-MB-468 and 74 µM with MCF7. Further, the CC50 at 24 h in series [1] worked out at 64 µM. For the same compound, the selectivity ratio amounted to 1.03 in series [2] and 0.86 in series [3].

On to `COc1cccc(/C=C/C(=O)c2ccc(OCc3cn([C@@H]4O[C@H](CO)[C@@H](O)[C@H](O)[C@H]4O)nn3)cc2)c1`, for which the CC50 in the series with MDA-MB-468 stood at 77 µM; with MCF7, 63 µM. In addition, the CC50 at 24 h in series [1] was found to be 73 µM. The figures for the selectivity ratio in series [2] and in series [3] were 0.94 and 1.16, respectively.

Consider `COc1cc(/C=C/C(=O)c2ccc(Br)cc2)ccc1OCc1cn([C@@H]2O[C@H](CO)[C@@H](O)[C@H](O)[C@H]2O)nn1`, for which the results for the CC50 in the series on MDA-MB-468 and in the series with MCF7 were 65 µM and 99 µM, respectively. The CC50 at 24 h in series [1] turned out to be 89 µM. The results for the selectivity ratio in series [2] and in series [3] were 1.37 and 0.9, respectively.

On to `CCOc1ccc(/C=C/C(=O)c2ccc(OCc3cn([C@@H]4O[C@H](CO)[C@@H](O)[C@H](O)[C@H]4O)nn3)cc2)cc1`, for which the CC50 in the series on MDA-MB-468 turned out to be 74 µM; with MCF7, 68 µM. The CC50 at 24 h in series [1] is 78 µM. Also, the selectivity ratio in series [2] is 1.05; in series [3], 1.15.

For `COc1ccc(/C=C/C(=O)c2ccc(OCc3cn([C@@H]4O[C@H](CO)[C@@H](O)[C@H](O)[C@H]4O)nn3)cc2)cc1OC`, the CC50 was 88 µM in the series on MDA-MB-468 and 115 µM in the series with MCF7. Moreover, the CC50 at 24 h in series [1] is 95 µM. The selectivity ratio in series [2] was found to be 1.08; in series [3], 0.83.

Take `O=C(/C=C/c1ccc(Cl)c(Cl)c1)c1ccc(OCc2cn([C@@H]3O[C@H](CO)[C@@H](O)[C@H](O)[C@H]3O)nn2)cc1`: the CC50 in the series on MDA-MB-468 turned out to be 59 µM; with MCF7, 65 µM. The CC50 at 24 h in series [1] is 55 µM. Besides, the results for the selectivity ratio in series [2] and in series [3] were 0.93 and 0.85, respectively.

Consider `O=C(/C=C/c1ccc(OCc2ccccc2)cc1)c1ccc(OCc2cn([C@@H]3O[C@H](CO)[C@@H](O)[C@H](O)[C@H]3O)nn2)cc1`, for which the CC50 came out at 57 µM in the series on MDA-MB-468 and 79 µM with MCF7. Also, in series [1], the CC50 at 24 h worked out at 68 µM. The selectivity ratio in series [2] turned out to be 1.19; in series [3] it was 0.86.

Regarding `O=C(/C=C/c1ccc([N+](=O)[O-])cc1)c1ccc(OCc2cn([C@@H]3O[C@H](CO)[C@@H](O)[C@H](O)[C@H]3O)nn2)cc1`, the CC50 in the series on MDA-MB-468 was 43 µM; with MCF7, 54 µM. For the same compound, in series [1], the CC50 at 24 h was found to be 64 µM. The selectivity ratio in series [2] worked out at 1.49; in series [3] it was 1.19.

For `COc1cc(/C=C/C(=O)c2ccc(C#N)cc2)ccc1OCc1cn([C@@H]2O[C@H](CO)[C@@H](O)[C@H](O)[C@H]2O)nn1`, the results for the CC50 in the series on MDA-MB-468 and with MCF7 were 82 µM and 78 µM, respectively. Further, in series [1], the CC50 at 24 h was determined as 88 µM. The selectivity ratio was found to be 1.07 in series [2] and 1.13 in series [3].

As for `COc1cc(/C=C/C(=O)c2ccc(OCc3cn([C@@H]4O[C@H](CO)[C@@H](O)[C@H](O)[C@H]4O)nn3)cc2)cc(OC)c1`, the results for the CC50 in the series on MDA-MB-468 and in the series with MCF7 were 33 µM and 72 µM, respectively. Also, the CC50 at 24 h in series [1] was determined as 52 µM. The selectivity ratio in series [2] was 1.56; in series [3], 0.72.

For the compound `COc1cc(/C=C/C(=O)c2cc(OC)c(OC)c(OC)c2)ccc1OCc1cn([C@@H]2O[C@H](CO)[C@@H](O)[C@H](O)[C@H]2O)nn1`, the values for the CC50 with MDA-MB-468 and in the series on MCF7 were 73 µM and 87 µM, respectively. In addition, in series [1], the CC50 at 24 h was 67 µM. In addition, the values for the selectivity ratio in series [2] and in series [3] were 0.92 and 0.77, respectively.

For the compound `O=C(/C=C/c1cccc([N+](=O)[O-])c1)c1ccc(OCc2cn([C@@H]3O[C@H](CO)[C@@H](O)[C@H](O)[C@H]3O)nn2)cc1`, the CC50 in the series with MDA-MB-468 amounted to 64 µM; with MCF7, 59 µM. In addition, the CC50 at 24 h in series [1] came to 69 µM. For the same compound, the results for the selectivity ratio in series [2] and in series [3] were 1.07 and 1.17, respectively.

In the case of `COc1ccc(/C=C/C(=O)c2ccc(OCc3cn([C@@H]4O[C@H](CO)[C@@H](O)[C@H](O)[C@H]4O)nn3)cc2)cc1`, the CC50 with MDA-MB-468 came to 39 µM; in the series with MCF7, 53 µM. In addition, in series [1], the CC50 at 24 h came to 72 µM. For the same compound, the selectivity ratio came to 1.84 in series [2] and 1.36 in series [3].

In the case of `COc1ccccc1/C=C/C(=O)c1ccc(OCc2cn([C@@H]3O[C@H](CO)[C@@H](O)[C@H](O)[C@H]3O)nn2)cc1`, the CC50 was found to be 79 µM in the series on MDA-MB-468 and 97 µM in the series with MCF7. In series [1], the CC50 at 24 h is 103 µM. Further, the selectivity ratio was determined as 1.3 in series [2] and 1.06 in series [3].

Consider `COc1cc(/C=C/C(=O)c2ccc([N+](=O)[O-])cc2)ccc1OCc1cn([C@@H]2O[C@H](CO)[C@@H](O)[C@H](O)[C@H]2O)nn1`, for which the CC50 with MDA-MB-468 is 68 µM; in the series with MCF7, 76 µM. Besides, the CC50 at 24 h in series [1] is 75 µM. For the same compound, the selectivity ratio in series [2] was 1.02; in series [3] it was 0.99.

Turning to `COc1cc(/C=C/C(=O)c2ccc(OCc3cn([C@@H]4O[C@H](CO)[C@@H](O)[C@H](O)[C@H]4O)nn3)cc2)cc(OC)c1OC`, the CC50 in the series on MDA-MB-468 is 51 µM; with MCF7, 84 µM. In series [1], the CC50 at 24 h is 54 µM. Also, the selectivity ratio stood at 1.06 in series [2] and 0.64 in series [3].

Turning to `CC(=O)O[C@H]1C(=O)[C@@]2(C)[C@H]([C@H](OC(=O)c3ccccc3)[C@]3(O)C[C@H](OC(=O)[C@H](O)[C@@H](NC(=O)c4ccccc4)c4ccccc4)C(C)=C1C3(C)C)[C@]1(OC(C)=O)CO[C@@H]1C[C@@H]2O` [PACLITAXEL], the CC50 in the series with MDA-MB-468 came to 27 µM; in the series on MCF7, 29 µM. The CC50 at 24 h in series [1] came to 35 µM. The selectivity ratio in series [2] was determined as 1.29; in series [3], 1.2.

On to `COc1ccc(/C=C/C(=O)c2ccc(OCc3cn([C@@H]4O[C@H](CO)[C@@H](O)[C@H](O)[C@H]4O)nn3)cc2)cc1OCc1ccccc1`, for which the results for the CC50 in the series on MDA-MB-468 and in the series on MCF7 were 64 µM and 84 µM, respectively. The CC50 at 24 h in series [1] was 105 µM. Besides, the selectivity ratio in series [2] is 1.64; in series [3], 1.25.
